Laboratory results as given in paper PMC5508980 (Molecular nutrition & food research, 2017).

molecular target: recombinant HDAC1 (Homo sapiens, UniProt Q13547); experiment: Recombinant HDAC activity assay; assay type: biochemical; details: 2 h, read-out: % HDAC activity, Class I HDACs, 1
Sequence (Q13547 whole entry): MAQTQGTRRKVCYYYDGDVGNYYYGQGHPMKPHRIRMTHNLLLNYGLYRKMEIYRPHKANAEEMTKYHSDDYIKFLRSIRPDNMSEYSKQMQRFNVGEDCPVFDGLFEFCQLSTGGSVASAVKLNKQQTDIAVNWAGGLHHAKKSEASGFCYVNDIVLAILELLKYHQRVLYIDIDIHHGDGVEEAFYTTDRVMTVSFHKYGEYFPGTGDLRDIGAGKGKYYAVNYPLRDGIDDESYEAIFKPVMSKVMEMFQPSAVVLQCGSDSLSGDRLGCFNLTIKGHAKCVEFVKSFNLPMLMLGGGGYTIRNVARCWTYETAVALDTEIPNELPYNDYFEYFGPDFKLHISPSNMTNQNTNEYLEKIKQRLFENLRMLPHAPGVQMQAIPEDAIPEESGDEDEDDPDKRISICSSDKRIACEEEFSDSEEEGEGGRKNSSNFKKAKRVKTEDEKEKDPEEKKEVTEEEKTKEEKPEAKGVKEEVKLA

Row | remaining activity at 50 µM | SMILES
1 | 60.7% | O=c1cc(-c2ccc(O)c(O)c2)oc2cc(O)cc(O)c12 [Luteolin]
2 | 68% | O=c1c(O)c(-c2cc(O)c(O)c(O)c2)oc2cc(O)cc(O)c12 [Myricetin]

same assay, conditions: recombinant protein incubated with 50 µM compound, 2 hrs

Row | % HDAC activity, Class I HDACs, 1 | SMILES
3 | 62.3% | O.O=c1c(O)c(-c2ccc(O)cc2O)oc2cc(O)cc(O)c12 [Morin hydrate]

molecular target: recombinant HDAC2 (Homo sapiens, UniProt Q92769); experiment: Recombinant HDAC activity assay; assay type: biochemical; details: 2 h, read-out: % HDAC activity, Class I HDACs, 2
Sequence (Q92769 whole entry): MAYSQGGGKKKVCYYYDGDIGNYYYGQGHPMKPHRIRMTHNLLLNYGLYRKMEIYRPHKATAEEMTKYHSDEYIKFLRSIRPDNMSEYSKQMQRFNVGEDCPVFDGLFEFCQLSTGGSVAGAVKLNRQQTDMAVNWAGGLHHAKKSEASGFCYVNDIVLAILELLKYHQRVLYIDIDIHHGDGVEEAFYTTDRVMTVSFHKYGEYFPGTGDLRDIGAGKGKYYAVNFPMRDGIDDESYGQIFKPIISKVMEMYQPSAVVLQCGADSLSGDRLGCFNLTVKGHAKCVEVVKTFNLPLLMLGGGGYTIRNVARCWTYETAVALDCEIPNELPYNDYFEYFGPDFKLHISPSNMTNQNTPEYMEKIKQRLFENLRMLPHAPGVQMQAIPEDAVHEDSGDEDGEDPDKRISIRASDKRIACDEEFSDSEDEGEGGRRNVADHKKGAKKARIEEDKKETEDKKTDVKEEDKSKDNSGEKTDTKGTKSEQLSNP

Row | remaining activity at 50 µM | SMILES
4 | 49.5% | O=c1cc(-c2ccc(O)c(O)c2)oc2cc(O)cc(O)c12 [Luteolin]

same assay, conditions: recombinant protein incubated with 50 µM compound, 2 hrs

Row | % HDAC activity, Class I HDACs, 2 | SMILES
5 | 43.3% | O.O=c1c(O)c(-c2ccc(O)cc2O)oc2cc(O)cc(O)c12 [Morin hydrate]

molecular target: recombinant HDAC3 (Homo sapiens, UniProt O15379); experiment: Recombinant HDAC activity assay; assay type: biochemical; details: 2 h, read-out: % HDAC activity, Class I HDACs, 3
Sequence (O15379 whole entry): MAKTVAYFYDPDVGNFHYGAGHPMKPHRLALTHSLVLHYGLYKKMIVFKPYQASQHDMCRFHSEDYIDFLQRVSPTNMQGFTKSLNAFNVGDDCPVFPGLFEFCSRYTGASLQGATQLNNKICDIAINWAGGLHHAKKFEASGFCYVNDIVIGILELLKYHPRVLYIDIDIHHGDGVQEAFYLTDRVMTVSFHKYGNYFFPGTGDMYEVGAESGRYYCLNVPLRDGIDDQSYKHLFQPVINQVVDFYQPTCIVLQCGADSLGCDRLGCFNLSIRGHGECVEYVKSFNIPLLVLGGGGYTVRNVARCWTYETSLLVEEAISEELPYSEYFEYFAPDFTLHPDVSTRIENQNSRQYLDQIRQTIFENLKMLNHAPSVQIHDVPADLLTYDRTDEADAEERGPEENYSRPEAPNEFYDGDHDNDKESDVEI
Sequence (Q9Y618 395-489 partner limits assumed): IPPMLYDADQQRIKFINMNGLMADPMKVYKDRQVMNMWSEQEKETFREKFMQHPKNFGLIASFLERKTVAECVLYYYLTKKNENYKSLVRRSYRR

Row | remaining activity at 50 µM | SMILES
6 | 59.2% | O=c1cc(-c2ccccc2)oc2cc(O)c(O)c(O)c12 [Baicalein]
7 | 51.4% | O=c1cc(-c2ccc(O)c(O)c2)oc2cc(O)cc(O)c12 [Luteolin]
8 | 59.9% | O=c1c(O)c(-c2cc(O)c(O)c(O)c2)oc2cc(O)cc(O)c12 [Myricetin]

same assay, conditions: recombinant protein incubated with 50 µM compound, 2 hrs

Row | % HDAC activity, Class I HDACs, 3 | SMILES
9 | 56.0% | O.O=c1c(O)c(-c2ccc(O)cc2O)oc2cc(O)cc(O)c12 [Morin hydrate]

molecular target: T1, recombinant HDAC8 (Homo sapiens, UniProt Q9BY41); experiment: Recombinant HDAC activity assay; assay type: biochemical; details: 2 h, read-out: % HDAC activity, Class I HDACs, 8
T1 sequence (Q9BY41 1-377): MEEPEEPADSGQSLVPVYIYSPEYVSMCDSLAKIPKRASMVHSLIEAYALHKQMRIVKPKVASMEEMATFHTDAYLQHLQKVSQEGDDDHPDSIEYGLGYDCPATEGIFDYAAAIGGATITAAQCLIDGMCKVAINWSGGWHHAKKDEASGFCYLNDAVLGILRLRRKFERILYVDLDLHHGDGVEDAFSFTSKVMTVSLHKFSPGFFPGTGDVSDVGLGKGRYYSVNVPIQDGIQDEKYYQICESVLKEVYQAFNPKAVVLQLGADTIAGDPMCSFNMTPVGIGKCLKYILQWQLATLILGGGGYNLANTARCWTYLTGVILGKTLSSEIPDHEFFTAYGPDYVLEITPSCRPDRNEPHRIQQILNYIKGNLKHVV

Row | remaining activity at 50 µM | SMILES
10 | 52.8% | O=c1cc(-c2ccc(O)c(O)c2)oc2cc(O)cc(O)c12 [Luteolin]
11 | 60.2% | O=c1c(O)c(-c2cc(O)c(O)c(O)c2)oc2cc(O)cc(O)c12 [Myricetin]

same assay, conditions: recombinant protein incubated with 50 µM compound, 2 hrs

Row | % HDAC activity, Class I HDACs, 8 | SMILES
12 | 89.1% | O=C(O[C@@H]1Cc2c(O)cc(O)cc2O[C@@H]1c1cc(O)c(O)c(O)c1)c1cc(O)c(O)c(O)c1 [EGCG, epigallocatechin gallate]
13 | 49.3% | O.O=c1c(O)c(-c2ccc(O)cc2O)oc2cc(O)cc(O)c12 [Morin hydrate]

molecular target: recombinant HDAC4 (Homo sapiens, UniProt P56524); experiment: Recombinant HDAC activity assay; assay type: biochemical; details: recombinant protein incubated with 50 µM compound, 2 hrs
Sequence (P56524 whole entry): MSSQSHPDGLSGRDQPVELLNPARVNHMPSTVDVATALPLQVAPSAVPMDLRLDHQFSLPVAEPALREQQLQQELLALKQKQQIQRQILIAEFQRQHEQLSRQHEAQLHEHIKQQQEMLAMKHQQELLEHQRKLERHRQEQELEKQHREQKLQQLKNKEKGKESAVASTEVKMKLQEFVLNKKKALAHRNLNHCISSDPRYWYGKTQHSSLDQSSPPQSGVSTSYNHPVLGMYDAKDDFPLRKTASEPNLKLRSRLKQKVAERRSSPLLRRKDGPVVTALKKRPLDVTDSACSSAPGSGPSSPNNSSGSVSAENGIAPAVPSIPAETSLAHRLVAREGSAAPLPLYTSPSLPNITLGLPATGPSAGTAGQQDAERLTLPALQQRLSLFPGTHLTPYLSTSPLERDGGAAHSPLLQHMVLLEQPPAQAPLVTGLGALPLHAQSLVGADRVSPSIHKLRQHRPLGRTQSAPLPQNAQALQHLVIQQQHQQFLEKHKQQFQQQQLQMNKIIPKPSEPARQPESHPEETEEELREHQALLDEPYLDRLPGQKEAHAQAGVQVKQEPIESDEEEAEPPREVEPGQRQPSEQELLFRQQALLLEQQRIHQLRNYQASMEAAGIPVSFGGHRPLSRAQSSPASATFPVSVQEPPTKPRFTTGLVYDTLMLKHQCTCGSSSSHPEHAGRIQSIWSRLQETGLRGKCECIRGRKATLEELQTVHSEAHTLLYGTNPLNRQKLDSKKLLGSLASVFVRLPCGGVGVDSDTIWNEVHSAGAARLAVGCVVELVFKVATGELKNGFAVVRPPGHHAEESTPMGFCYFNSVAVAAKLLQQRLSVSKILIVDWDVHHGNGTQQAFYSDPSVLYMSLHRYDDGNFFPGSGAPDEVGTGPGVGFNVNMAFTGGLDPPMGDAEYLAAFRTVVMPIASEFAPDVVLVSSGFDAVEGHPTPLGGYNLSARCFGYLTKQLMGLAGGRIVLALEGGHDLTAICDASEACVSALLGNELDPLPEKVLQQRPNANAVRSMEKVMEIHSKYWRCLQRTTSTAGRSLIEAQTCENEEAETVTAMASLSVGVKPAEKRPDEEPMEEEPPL

Row | % HDAC activity, Class IIa HDACs, 4 | SMILES
14 | 82.5% | O=C(O[C@@H]1Cc2c(O)cc(O)cc2O[C@@H]1c1cc(O)c(O)c(O)c1)c1cc(O)c(O)c(O)c1 [EGCG, epigallocatechin gallate]

molecular target: recombinant HDAC5 (Homo sapiens, UniProt Q9UQL6); experiment: Recombinant HDAC activity assay; assay type: biochemical; details: 2 h, read-out: % HDAC activity, Class IIa HDACs, 5
Sequence (Q9UQL6 whole entry): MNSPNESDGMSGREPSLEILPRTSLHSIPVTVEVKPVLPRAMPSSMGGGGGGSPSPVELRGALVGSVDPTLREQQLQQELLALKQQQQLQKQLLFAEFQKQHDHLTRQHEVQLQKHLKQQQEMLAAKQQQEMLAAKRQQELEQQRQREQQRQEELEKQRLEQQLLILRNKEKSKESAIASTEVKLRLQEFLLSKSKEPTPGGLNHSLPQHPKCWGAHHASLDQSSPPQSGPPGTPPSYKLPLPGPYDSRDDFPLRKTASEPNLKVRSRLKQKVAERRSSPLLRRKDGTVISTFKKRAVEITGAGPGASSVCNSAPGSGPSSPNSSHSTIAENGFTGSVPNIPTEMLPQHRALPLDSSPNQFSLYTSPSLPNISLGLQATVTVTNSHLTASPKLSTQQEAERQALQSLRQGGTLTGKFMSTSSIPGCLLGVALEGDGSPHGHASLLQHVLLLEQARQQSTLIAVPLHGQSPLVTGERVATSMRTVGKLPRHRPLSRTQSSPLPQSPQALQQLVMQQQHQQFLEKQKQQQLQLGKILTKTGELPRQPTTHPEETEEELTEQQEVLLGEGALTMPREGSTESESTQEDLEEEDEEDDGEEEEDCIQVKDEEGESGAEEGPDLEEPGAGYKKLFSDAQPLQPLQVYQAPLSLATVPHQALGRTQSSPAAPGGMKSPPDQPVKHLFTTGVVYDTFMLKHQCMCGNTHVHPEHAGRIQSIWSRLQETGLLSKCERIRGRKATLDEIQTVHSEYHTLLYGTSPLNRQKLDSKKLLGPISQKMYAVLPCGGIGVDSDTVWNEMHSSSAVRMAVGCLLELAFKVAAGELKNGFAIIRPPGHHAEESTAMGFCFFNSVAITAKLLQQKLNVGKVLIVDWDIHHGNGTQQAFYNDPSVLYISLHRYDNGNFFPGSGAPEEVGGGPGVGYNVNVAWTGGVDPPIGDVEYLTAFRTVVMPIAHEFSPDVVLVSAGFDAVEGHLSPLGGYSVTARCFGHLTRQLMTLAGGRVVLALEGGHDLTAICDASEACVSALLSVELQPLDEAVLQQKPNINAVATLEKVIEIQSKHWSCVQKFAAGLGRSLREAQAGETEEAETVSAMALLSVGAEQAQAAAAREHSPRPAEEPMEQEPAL

Row | remaining activity at 50 µM | SMILES
15 | 76.6% | O=c1cc(-c2ccccc2)oc2cc(O)c(O)c(O)c12 [Baicalein]
16 | 59.5% | O=c1cc(-c2ccc(O)c(O)c2)oc2cc(O)cc(O)c12 [Luteolin]
17 | 65.1% | O=c1c(O)c(-c2cc(O)c(O)c(O)c2)oc2cc(O)cc(O)c12 [Myricetin]

same assay, conditions: recombinant protein incubated with 50 µM compound, 2 hrs

Row | % HDAC activity, Class IIa HDACs, 5 | SMILES
18 | 56.7% | O.O=c1c(O)c(-c2ccc(O)cc2O)oc2cc(O)cc(O)c12 [Morin hydrate]

molecular target: T2, recombinant HDAC7 (Homo sapiens, UniProt Q8WUI4); experiment: Recombinant HDAC activity assay; assay type: biochemical; details: recombinant protein incubated with 50 µM compound, 2 hrs
T2 sequence (Q8WUI4 1-952): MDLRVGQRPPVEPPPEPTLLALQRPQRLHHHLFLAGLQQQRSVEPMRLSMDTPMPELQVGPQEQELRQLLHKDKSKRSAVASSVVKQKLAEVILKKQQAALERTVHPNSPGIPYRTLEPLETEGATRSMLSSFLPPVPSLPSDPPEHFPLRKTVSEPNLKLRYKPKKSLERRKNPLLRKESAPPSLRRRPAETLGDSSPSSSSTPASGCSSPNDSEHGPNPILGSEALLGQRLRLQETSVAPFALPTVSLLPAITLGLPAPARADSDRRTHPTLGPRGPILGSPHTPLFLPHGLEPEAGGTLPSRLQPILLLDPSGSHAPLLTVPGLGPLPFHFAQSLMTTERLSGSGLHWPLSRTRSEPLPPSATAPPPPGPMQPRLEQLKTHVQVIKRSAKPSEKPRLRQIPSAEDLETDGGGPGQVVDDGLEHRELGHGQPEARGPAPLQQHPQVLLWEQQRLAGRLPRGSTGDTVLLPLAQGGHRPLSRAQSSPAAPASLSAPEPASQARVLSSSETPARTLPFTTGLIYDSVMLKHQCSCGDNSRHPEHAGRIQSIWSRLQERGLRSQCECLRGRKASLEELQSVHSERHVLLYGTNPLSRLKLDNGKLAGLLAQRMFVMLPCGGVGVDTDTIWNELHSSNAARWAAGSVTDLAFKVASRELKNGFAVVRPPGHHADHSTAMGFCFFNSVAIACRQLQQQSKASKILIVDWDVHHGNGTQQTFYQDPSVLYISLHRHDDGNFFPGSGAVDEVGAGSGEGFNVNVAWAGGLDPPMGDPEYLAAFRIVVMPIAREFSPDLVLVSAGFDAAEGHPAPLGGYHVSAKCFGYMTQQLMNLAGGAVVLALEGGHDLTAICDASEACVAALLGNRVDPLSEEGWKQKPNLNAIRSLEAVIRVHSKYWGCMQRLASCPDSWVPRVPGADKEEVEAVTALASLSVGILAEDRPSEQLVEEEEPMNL

Row | % HDAC activity, Class IIa HDACs, 7 | SMILES
19 | - | O=c1cc(-c2ccccc2)oc2cc(O)c(O)c(O)c12 [Baicalein]
20 | - | O=C(O)/C=C/c1ccc(O)c(O)c1 [Caffeic acid]
21 | - | O=C(O[C@@H]1Cc2c(O)cc(O)cc2O[C@@H]1c1cc(O)c(O)c(O)c1)c1cc(O)c(O)c(O)c1 [EGCG, epigallocatechin gallate]
22 | - | O=c1cc(-c2ccc(O)c(O)c2)oc2cc(O)cc(O)c12 [Luteolin]
23 | - | O.O=c1c(O)c(-c2ccc(O)cc2O)oc2cc(O)cc(O)c12 [Morin hydrate]
24 | - | O=c1c(O)c(-c2cc(O)c(O)c(O)c2)oc2cc(O)cc(O)c12 [Myricetin]

molecular target: recombinant HDAC9 (Homo sapiens, UniProt Q9UKV0); experiment: Recombinant HDAC activity assay; assay type: biochemical; details: 2 h, read-out: % HDAC activity, Class IIa HDACs, 9
Sequence (Q9UKV0 whole entry): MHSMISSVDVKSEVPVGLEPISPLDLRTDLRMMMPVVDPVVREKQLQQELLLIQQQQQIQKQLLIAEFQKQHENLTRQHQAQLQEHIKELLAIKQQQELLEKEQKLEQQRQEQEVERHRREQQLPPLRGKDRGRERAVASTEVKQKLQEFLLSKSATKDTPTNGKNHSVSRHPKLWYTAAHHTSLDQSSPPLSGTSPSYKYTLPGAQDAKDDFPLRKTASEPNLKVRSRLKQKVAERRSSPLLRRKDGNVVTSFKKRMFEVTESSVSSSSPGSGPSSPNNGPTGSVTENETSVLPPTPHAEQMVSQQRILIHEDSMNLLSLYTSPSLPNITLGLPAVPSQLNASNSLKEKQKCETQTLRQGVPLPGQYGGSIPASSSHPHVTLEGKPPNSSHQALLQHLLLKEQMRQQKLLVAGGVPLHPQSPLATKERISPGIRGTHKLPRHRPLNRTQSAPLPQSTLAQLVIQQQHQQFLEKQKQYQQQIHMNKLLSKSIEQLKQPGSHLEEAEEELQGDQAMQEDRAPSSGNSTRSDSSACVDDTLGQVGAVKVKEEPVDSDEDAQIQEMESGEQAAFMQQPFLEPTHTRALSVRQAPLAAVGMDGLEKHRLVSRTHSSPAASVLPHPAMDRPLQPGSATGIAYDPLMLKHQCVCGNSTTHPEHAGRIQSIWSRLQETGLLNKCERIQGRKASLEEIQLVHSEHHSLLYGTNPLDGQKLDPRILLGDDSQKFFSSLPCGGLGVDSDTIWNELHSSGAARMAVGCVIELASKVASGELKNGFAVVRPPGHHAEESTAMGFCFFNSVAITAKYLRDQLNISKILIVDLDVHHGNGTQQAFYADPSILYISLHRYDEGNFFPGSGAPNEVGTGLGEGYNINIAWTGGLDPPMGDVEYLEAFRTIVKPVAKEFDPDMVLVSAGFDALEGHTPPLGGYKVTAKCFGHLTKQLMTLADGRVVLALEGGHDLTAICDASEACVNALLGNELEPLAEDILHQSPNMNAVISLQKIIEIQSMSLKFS

Row | remaining activity at 50 µM | SMILES
25 | 66.1% | O=c1cc(-c2ccccc2)oc2cc(O)c(O)c(O)c12 [Baicalein]
26 | 52.3% | O=c1cc(-c2ccc(O)c(O)c2)oc2cc(O)cc(O)c12 [Luteolin]
27 | 77% | O=c1c(O)c(-c2cc(O)c(O)c(O)c2)oc2cc(O)cc(O)c12 [Myricetin]

same assay, conditions: recombinant protein incubated with 50 µM compound, 2 hrs

Row | % HDAC activity, Class IIa HDACs, 9 | SMILES
28 | 56.1% | O.O=c1c(O)c(-c2ccc(O)cc2O)oc2cc(O)cc(O)c12 [Morin hydrate]

molecular target: T3, recombinant HDAC10 (Homo sapiens, UniProt Q969S8); experiment: Recombinant HDAC activity assay; assay type: biochemical; details: 2 h, read-out: % HDAC activity, Class IIb HDACs, 10
T3 sequence (Q969S8 1-669): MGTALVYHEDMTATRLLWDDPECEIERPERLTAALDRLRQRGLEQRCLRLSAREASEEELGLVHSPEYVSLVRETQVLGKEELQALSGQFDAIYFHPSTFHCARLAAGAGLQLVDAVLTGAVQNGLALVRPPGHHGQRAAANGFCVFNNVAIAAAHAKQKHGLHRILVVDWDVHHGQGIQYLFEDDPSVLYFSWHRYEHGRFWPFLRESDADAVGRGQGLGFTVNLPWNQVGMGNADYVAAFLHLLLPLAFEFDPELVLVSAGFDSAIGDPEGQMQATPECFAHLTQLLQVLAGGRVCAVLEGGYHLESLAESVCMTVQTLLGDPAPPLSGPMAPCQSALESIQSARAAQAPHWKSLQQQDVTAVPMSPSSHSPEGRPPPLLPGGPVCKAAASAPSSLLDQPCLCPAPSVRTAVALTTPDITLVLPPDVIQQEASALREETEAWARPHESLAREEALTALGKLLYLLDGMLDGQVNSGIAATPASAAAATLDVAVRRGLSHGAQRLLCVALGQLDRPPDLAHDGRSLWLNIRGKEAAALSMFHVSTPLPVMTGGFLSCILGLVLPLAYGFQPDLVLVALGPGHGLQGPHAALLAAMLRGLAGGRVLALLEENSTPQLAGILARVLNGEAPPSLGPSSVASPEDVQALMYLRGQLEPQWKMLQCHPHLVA

Row | remaining activity at 50 µM | SMILES
29 | 55.9% | O=c1cc(-c2ccc(O)c(O)c2)oc2cc(O)cc(O)c12 [Luteolin]
30 | 63.4% | O=c1c(O)c(-c2cc(O)c(O)c(O)c2)oc2cc(O)cc(O)c12 [Myricetin]

same assay, conditions: recombinant protein incubated with 50 µM compound, 2 hrs

Row | % HDAC activity, Class IIb HDACs, 10 | SMILES
31 | 91.2% | O=C(O[C@@H]1Cc2c(O)cc(O)cc2O[C@@H]1c1cc(O)c(O)c(O)c1)c1cc(O)c(O)c(O)c1 [EGCG, epigallocatechin gallate]

system: HDAC activity in bovine cardiac tissue; experiment: Natural product library screen with class-selective HDAC substrates; assay type: biochemical; details: 2 hours treatment
How it was run: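 The screen covered 131 natural compounds against bovine cardiac tissue lysate at 30 µg protein/well in PBS (pH 7.4 lysis buffer with Triton X-100 and NaCl). Test compound for 2 h, then separate class I, IIa or IIb fluorogenic acyl-lysine-AMC substrates for 2 h at 37 °C. Developer (Triton X-100, 3 µM TSA, 0.75 mg/ml trypsin) for 20 min; fluorescence read at 360/460 nm.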

Row | SMILES | catalytic HDAC activity across class I, IIa and IIb substrates, effect in words
32 | O=c1cc(-c2ccc(O)c(O)c2)oc2cc(O)cc(O)c12 [Luteolin] | dose-dependent pan-HDAC inhibition
33 | O=c1c(O)c(-c2cc(O)c(O)c(O)c2)oc2cc(O)cc(O)c12 [Myricetin] | pan-HDAC inhibition
